Among the data in ChEMBL document CHEMBL1121850, “Synthesis of peptide analogues of prothrombin precursor sequence 5-9. Substrate specificity of vitamin K dependent carboxylase” (J Med Chem, 1981) are Relative activity and Km values, retold here.

Numbered stars: 1 amine (or outer) side, 2 acyl side, 3 side chain; on linkers, the order of the positions; unused ones are H or OH. Square brackets hold non-standard residues; d marks the D form. Peptide text beside a SMILES is read from it. * marks the point of attachment. ξ: configuration not given here. Pyrrolidin1yl(2S-Ac) = CC(=O)[C@@H]1CCCN1*; ξF = NC(Cc1ccccc1)C(=O)O; X1 = CO[C@H](CC(C)C)N*; Boc = CC(C)(C)OC(=O)*; CO = O=C([*:1])[*:2]; OtBu = CC(C)(C)O*

Data set [1] addresses T1, Vitamin K-dependent gamma-carboxylase (Rattus norvegicus) (UniProt O88496).
T1 sequence (whole entry): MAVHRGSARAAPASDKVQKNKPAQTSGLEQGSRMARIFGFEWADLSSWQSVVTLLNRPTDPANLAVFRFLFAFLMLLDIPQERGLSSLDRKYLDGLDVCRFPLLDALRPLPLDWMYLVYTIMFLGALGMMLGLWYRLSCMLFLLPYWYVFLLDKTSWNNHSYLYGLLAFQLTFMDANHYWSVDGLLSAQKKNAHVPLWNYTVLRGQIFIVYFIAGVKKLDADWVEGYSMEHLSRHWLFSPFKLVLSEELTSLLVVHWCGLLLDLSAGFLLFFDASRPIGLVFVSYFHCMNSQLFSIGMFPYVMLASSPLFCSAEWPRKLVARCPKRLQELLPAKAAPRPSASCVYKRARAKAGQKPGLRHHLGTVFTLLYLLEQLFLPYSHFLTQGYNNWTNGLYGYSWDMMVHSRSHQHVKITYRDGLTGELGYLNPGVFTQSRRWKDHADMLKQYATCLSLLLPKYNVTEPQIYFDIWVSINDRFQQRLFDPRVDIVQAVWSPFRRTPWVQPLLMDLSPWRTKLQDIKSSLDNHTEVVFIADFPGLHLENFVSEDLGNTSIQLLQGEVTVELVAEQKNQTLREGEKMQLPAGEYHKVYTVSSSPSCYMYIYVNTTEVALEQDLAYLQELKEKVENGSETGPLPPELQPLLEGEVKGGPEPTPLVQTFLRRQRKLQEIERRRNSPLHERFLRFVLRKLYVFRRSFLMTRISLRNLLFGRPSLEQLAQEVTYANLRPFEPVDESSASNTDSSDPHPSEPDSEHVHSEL
Briefly: Relative activity for […] rat liver vitamin K dependent carboxylase mediated carboxylation of pentapeptide at 1 mM. The class given is functional, tissue-based. Summed up:
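Carboxylase source was Triton-solubilized liver microsomes from vitamin K-deficient rats, pellets KCl-washed. Peptide at 1 mM was incubated with NaH¹⁴CO₃ and vitamin K-H₂ (in ethanol) at 17 °C for 10–20 min. Read-out was ¹⁴CO₂ in TCA-soluble material, with the ethanol-only background subtracted. Activity is given as % of the 1 mM reference pentapeptide on the same preparation; duplicate incubations.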

Data set [2] can be described thus: Michaelis constant was determined. The class given is ADME.

As to `COC(=O)[C@H](CC(C)C)NC(=O)[C@@H](CCC(=O)O)NC(=O)[C@@H](CCC(=O)O)NC(=O)OC(C)(C)C`, the Relative activity in data set [1] was < 1%.

For the molecule `COC(=O)[C@H](CC(C)C)NC(=O)[C@H](CCC(=O)O)NC(=O)[C@H](CCC(=O)O)NC(=O)CNC(=O)OC(C)(C)C` (HELM PEPTIDE1{[CC(C)(C)OC(=O)[*:2]].G.E.E.L.[CO[*:1]]}$$$$V2.0), the Relative activity in data set [1] amounted to 6%.

As for `CC(C)C[C@H](NC(=O)[C@H](CCC(=O)O)NC(=O)[C@H](CCC(=O)O)NC(=O)[C@H](CC(C)C)NC(=O)[C@H](Cc1ccccc1)NC(=O)c1ccccc1)C(=O)O` (HELM PEPTIDE1{[O=C(c1ccccc1)[*:2]].F.L.E.E.L}$$$$V2.0), in data set [1], the Relative activity worked out at 27%.

For the molecule `COC(=O)[C@H](CC(C)C)NC(=O)[C@@H](CCC(=O)O)NC(=O)[C@H](CCC(=O)O)NC(=O)[C@H](CC(C)C)NC(=O)[C@H](Cc1ccccc1)NC(=O)OC(C)(C)C`, the Relative activity in data set [1] was < 1%.

Turning to `CC(C)C[C@H](NC(=O)[C@H](CCC(=O)O)NC(=O)[C@H](CCC(=O)O)NC(=O)[C@H](C)NC(=O)[C@@H](N)Cc1ccccc1)C(=O)O` (H-FAEEL-OH), in data set [1], the Relative activity was determined as 72%.

Turning to `COC(=O)[C@@H](CC(C)C)NC(=O)[C@H](CCC(=O)O)NC(=O)[C@H](CCC(=O)O)NC(=O)OC(C)(C)C`, the Relative activity in data set [1] came out at 19%.

Turning to `CO[C@H](CC(C)C)NC(=O)[C@H](CCC(=O)O)NC(=O)[C@H](CCC(=O)O)NC(=O)[C@H](CC(C)C)NC(=O)OC(C)(C)C`, the Relative activity in data set [1] is 77%.

Regarding `COC(=O)[C@H](CC(C)C)NC(=O)[C@H](CCC(=O)O)NC(=O)[C@H](CCC(=O)O)NC(=O)[C@H](C)NC(=O)OC(C)(C)C` (HELM PEPTIDE1{[CC(C)(C)OC(=O)[*:2]].A.E.E.L.[CO[*:1]]}$$$$V2.0), in data set [1], the Relative activity was 19%.

Take `CO[C@@H](CC(C)C)NC(=O)[C@@H](CCC(=O)O)NC(=O)OC(C)(C)C`: the Relative activity in data set [1] was < 1%.

`COC(=O)[C@H](CC(C)C)NC(=O)[C@@H](CCC(=O)O)NC(=O)[C@@H](CCC(=O)O)NC(=O)[C@H](CC(C)C)NC(=O)[C@H](Cc1ccccc1)NC(=O)OC(C)(C)C`: the Relative activity in data set [1] is < 1%.

For the molecule `CC(C)(C)OC(=O)N[C@H](CCC(=O)O)C(=O)NCc1ccccc1`, in data set [1], the Relative activity was < 1%.

With `COC(=O)[C@H](CCC(=O)O)NC(=O)[C@H](C)NC(=O)[C@H](CCC(=O)O)NC(=O)[C@H](CC(C)C)NC(=O)N1CCC[C@H]1C(=O)OC(C)(C)C` ({OtBu-Pro-CO}-LEAE-OMe), the Relative activity in data set [1] was 19%.

Turning to `COC(=O)NC(=O)[C@H](CC(C)C)NC(=O)[C@H](CCC(=O)O)NC(=O)C(CCSC)NC(=O)CC(C)C` (stereo partly drawn), the Relative activity in data set [1] was 6%.

Take `COC(=O)[C@H](CC(C)C)NC(=O)[C@H](CCC(=O)O)NC(=O)[C@H](CCC(=O)O)NC(=O)CNC(=O)[C@H](Cc1ccccc1)NC(=O)OC(C)(C)C` (HELM PEPTIDE1{[CC(C)(C)OC(=O)[*:2]].F.G.E.E.L.[CO[*:1]]}$$$$V2.0): the Relative activity in data set [1] was 25%.

In the case of `COC(=O)[C@H](CC(C)C)NC(=O)[C@H](CCC(=O)O)NC(=O)[C@@H](CCC(=O)O)NC(=O)[C@H](CC(C)C)NC(=O)[C@H](Cc1ccccc1)NC(=O)OC(C)(C)C`, in data set [1], the Relative activity is < 1%.

`CC(C)C[C@H](NC(=O)[C@H](CCC(=O)O)NC(=O)[C@@H](CCC(=O)O)NC(=O)[C@H](CC(C)C)NC(=O)[C@@H](N)Cc1ccccc1)C(=O)O`: the Km in data set [2] is 4 mM. The Relative activity in data set [1] came to 100%.

Regarding `COC(=O)NC(=O)[C@H](CC(C)C)NC(=O)[C@H](CCCC(=O)O)NC(=O)C(CCCC(=O)O)NC(=O)OC(C)(C)C` (stereo partly drawn), the Relative activity in data set [1] is < 1%.

In the case of `COC(=O)NC(=O)[C@H](CC(C)C)NC(=O)[C@H](CC(=O)O)NC(=O)C(CCC(=O)O)NC(=O)OC(C)(C)C` (stereo partly drawn), in data set [1], the Relative activity was found to be 11%.

In the case of `COC(=O)[C@H](CCC(=O)O)NC(=O)[C@H](C)NC(=O)[C@H](CCC(=O)O)NC(=O)[C@H](CC(C)C)NC(=O)N1CCC[C@H]1C(C)=O` ({Pyrrolidin1yl(2S-Ac)-CO}-LEAE-OMe), the Relative activity in data set [1] worked out at 25%.

Take `CCC(=O)N[C@@H](Cc1ccccc1)C(=O)N[C@@H](CC(C)C)C(=O)N[C@@H](CCC(=O)O)C(=O)N[C@@H](CCC(=O)O)C(=O)N[C@@H](CC(C)C)C(=O)O` (HELM PEPTIDE1{[CCC(=O)[*:2]].F.L.E.E.L}$$$$V2.0): in data set [1], the Relative activity stood at 149%.

With `COC(=O)[C@@H](CC(C)C)NC(=O)[C@H](CCC(=O)O)NC(=O)[C@H](CCC(=O)O)NC(=O)[C@H](CC(C)C)NC(=O)OC(C)(C)C`, the Relative activity in data set [1] was determined as 77%.

For the molecule `COC(=O)NC(=O)[C@H](CC(C)C)NC(=O)[C@H](CC(=O)O)NC(=O)C(CC(=O)O)NC(=O)OC(C)(C)C` (stereo partly drawn), the Relative activity in data set [1] was < 1%.

As to `COC(=O)[C@H](CC(C)C)NC(=O)[C@H](CCC(=O)O)NC(=O)[C@H](CCC(=O)O)NC(=O)OC(C)(C)C`, the Relative activity in data set [1] worked out at 107%.

For the molecule `CC(C)C[C@H](NC(=O)[C@H](CCC(=O)O)NC(=O)[C@H](CCC(=O)O)NC(=O)[C@@H](N)CC(C)C)C(=O)O` (H-LEEL-OH), the Relative activity in data set [1] is 8%.

Consider `COC(=O)[C@H](CCC(=O)O)NC(=O)[C@H](C)NC(=O)[C@H](CCC(=O)O)NC(=O)[C@H](CC(C)C)NC(=O)OC(C)(C)C` (HELM PEPTIDE1{[CC(C)(C)OC(=O)[*:2]].L.E.A.E.[CO[*:1]]}$$$$V2.0), for which, in data set [1], the Relative activity stood at 46%.

For the molecule `COC(=O)NC(=O)[C@H](CC(C)C)NC(=O)[C@H](CCC(=O)O)NC(=O)C(CCC(=O)O)NC(=O)OC(C)(C)C` (stereo partly drawn), in data set [1], the Relative activity was < 1%.

Take `COC(=O)[C@H](CC(C)C)NC(=O)[C@H](CCC(=O)O)NC(=O)[C@@H](CCC(=O)O)NC(=O)OC(C)(C)C`: in data set [1], the Relative activity was < 1%.

Take `COC(=O)[C@H](CC(C)C)NC(=O)[C@@H](CCC(=O)O)NC(=O)[C@H](CCC(=O)O)NC(=O)OC(C)(C)C`: in data set [1], the Relative activity is < 1%.

With `COC(=O)[C@H](CC(C)C)NC(=O)[C@H](CCC(=O)O)NC(=O)[C@H](CCC(=O)O)NC(=O)[C@@H](CC(C)C)NC(=O)OC(C)(C)C`, the Relative activity in data set [1] came out at 55%.

In the case of `CO[C@H](CC(C)C)NC(=O)[C@H](CCC(=O)O)NC(=O)[C@H](CCC(=O)O)NC(=O)[C@H](CC(C)C)NC(=O)C(Cc1ccccc1)NC(=O)OC(C)(C)C` (stereo partly drawn) (Boc-[ξF]LEE-X1), the Relative activity in data set [1] came out at 24%.

As to `CC(C)C[C@H](NC(=O)[C@H](CCC(=O)O)NC(=O)[C@H](CCC(=O)O)NC(=O)CNC(=O)[C@@H](N)Cc1ccccc1)C(=O)O` (H-FGEEL-OH), the Relative activity in data set [1] amounted to 4%.

Consider `COC(=O)NC(=O)[C@H](CC(C)C)NC(=O)[C@H](CCC(=O)O)NC(=O)C(CC(=O)O)NC(=O)OC(C)(C)C` (stereo partly drawn), for which the Relative activity in data set [1] amounted to 11%.

As to `CC(C)C[C@H](NC(=O)[C@H](CO)NC(=O)[C@H](CCC(=O)O)NC(=O)[C@H](CC(C)C)NC(=O)[C@H](C)NC(=O)[C@H](CCC(=O)O)NC(=O)[C@@H](N)Cc1ccccc1)C(=O)O` (H-FEALESL-OH), the Relative activity in data set [1] is 6%.

Turning to `CC(C)C[C@H](NC(=O)[C@H](CCC(=O)O)NC(=O)[C@H](CC(C)C)NC(=O)[C@H](CCC(=O)O)NC(=O)[C@H](Cc1ccccc1)NC(=O)O)C(=O)O` (HELM PEPTIDE1{[O=C(O)[*:2]].F.E.L.E.L}$$$$V2.0), the Relative activity in data set [1] was < 1%.

Take `COC(=O)[C@@H](CC(C)C)NC(=O)[C@H](CCC(=O)O)NC(=O)[C@H](CCC(=O)O)NC(=O)[C@@H](CC(C)C)NC(=O)OC(C)(C)C`: the Relative activity in data set [1] worked out at 19%.

As to `CC(C)(C)OC(=O)N[C@H](CCC(=O)O)C(=O)OCc1ccccc1`, in data set [1], the Relative activity came out at 5%.

In the case of `COC(=O)NC(=O)[C@H](CCC(=O)O)NC(=O)[C@H](C)NC(=O)[C@H](CCC(=O)O)NC(=O)OC(C)(C)C`, in data set [1], the Relative activity stood at 4%.
